Measurements from ChEMBL document CHEMBL1800028, “Analogues of 4-[(7-Bromo-2-methyl-4-oxo-3H-quinazolin-6-yl)methylprop-2-ynylamino]-N-(3-pyridylmethyl)benzamide (CB-30865) as potent inhibitors of nicotinamide phosphoribosyltransferase (Nampt)” (J Med Chem, 2010).
Activity calls are given as the source filed them. The calls are words filed in the database; no cut-off is given here.

How the values were obtained:
[1] = target: T1, Nicotinamide phosphoribosyltransferase (Homo sapiens, UniProt P43490); test: Inhibition of nicotinamide phosphoribosyltransferase-catalyzed conversion of nicotinamide to nicotinamide mononucleotide
In short: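 Coupled-enzyme format: Nampt turnover of nicotinamide to NMN monitored through a downstream coupled reaction; IC50 determined.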
Target sequence in this assay (P43490 whole entry): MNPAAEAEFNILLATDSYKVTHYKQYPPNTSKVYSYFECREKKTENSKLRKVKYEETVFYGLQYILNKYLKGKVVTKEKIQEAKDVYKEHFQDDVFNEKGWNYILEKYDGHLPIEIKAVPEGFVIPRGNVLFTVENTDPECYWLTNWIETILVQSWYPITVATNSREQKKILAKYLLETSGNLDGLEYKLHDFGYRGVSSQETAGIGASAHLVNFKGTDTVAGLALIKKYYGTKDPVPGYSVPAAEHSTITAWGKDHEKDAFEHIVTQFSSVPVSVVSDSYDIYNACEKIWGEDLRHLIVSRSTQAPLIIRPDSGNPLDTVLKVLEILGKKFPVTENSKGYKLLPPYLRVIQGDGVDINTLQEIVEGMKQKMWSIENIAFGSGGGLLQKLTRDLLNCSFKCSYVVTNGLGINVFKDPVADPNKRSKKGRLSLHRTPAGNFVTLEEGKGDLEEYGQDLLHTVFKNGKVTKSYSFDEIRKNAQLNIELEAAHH

[2] = tested on: HCT-116; test: Cytotoxicity against human HCT116 cells after 72 hrs; assay type: functional
In short: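 HCT116 colon carcinoma cells treated with compound for 72 h; viability read out as cellular ATP levels.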

[3] = target: T1, Nicotinamide phosphoribosyltransferase; test: Inhibition of Nampt activity in H2O2-induced DNA damage in human MCF10A cells stably transfected with PIK3CA (H1047R) assessed as loss of PARP activity; assay type: cell-based; details: MCF-10A
Target sequence in this assay (P43490 whole entry, looked up): as the sequence (P43490 whole entry) above

[4] = tested on: HCT-116; test: Cytotoxicity against human HCT116 cells after 72 hrs in presence of 10 uM exogenous nicotinic acid; assay type: functional, cell-based; details: HCT-116, 72 h
In short: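 HCT116 colon carcinoma cells treated for 72 h with compound plus 10 μM exogenous nicotinic acid to test whether killing depends on Nampt; viability read out as cellular ATP levels.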

[5] = target: T1, Nicotinamide phosphoribosyltransferase; test: Inhibition of nicotinamide phosphoribosyltransferase-catalyzed conversion of nicotinamide to nicotinamide mononucleotide at 10 uM
Target sequence in this assay (P43490 whole entry, looked up): as the sequence (P43490 whole entry) above

[6] = tested on: WIL2; test: Cytotoxicity against human W1L2 cells; assay type: functional, cell-based
[7] = target: T1, Nicotinamide phosphoribosyltransferase; test: Inhibition of nicotinamide phosphoribosyltransferase-mediated decrease in cellular NAD level
Target sequence in this assay (P43490 whole entry): as above

[8] = target: Thymidylate synthase (Homo sapiens, UniProt P04818); test: Inhibition of thymidylate synthase
[9] = target: T1, Nicotinamide phosphoribosyltransferase; test: Inhibition of nicotinamide phosphoribosyltransferase-catalyzed conversion of nicotinamide to nicotinamide mononucleotide relative to untreated enzyme; details: concentration not given here
Target sequence in this assay (P43490 whole entry, looked up): as the sequence (P43490 whole entry) above

Chain of Thymidylate synthase (P04818 whole entry): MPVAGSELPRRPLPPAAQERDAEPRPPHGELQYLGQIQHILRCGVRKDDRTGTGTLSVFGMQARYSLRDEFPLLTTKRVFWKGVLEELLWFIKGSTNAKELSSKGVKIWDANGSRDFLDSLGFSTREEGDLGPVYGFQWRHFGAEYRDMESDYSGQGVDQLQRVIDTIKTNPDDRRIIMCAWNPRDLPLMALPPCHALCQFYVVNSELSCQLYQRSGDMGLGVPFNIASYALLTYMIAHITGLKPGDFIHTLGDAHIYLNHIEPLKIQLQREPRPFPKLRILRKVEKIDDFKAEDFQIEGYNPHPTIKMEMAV

Row | Structure (SMILES) | IC50 [1] [nM] | Activity [2] [µM] | inhibitory concentration [3] [µM] | other results
1 | C#CCCN(Cc1ccc2nc(C)n(C)c(=O)c2c1)c1ccc(C(=O)NCc2cccnc2)cc1 | 950 | 6.3 | 2.9 | –
2 | C#CCN(Cc1ccc2nc(C)n(C)c(=O)c2c1)c1ccc(C(=O)NCc2cccc(F)c2)cc1 | 250 | >10 | > 5 | –
3 | CC(C)=CCN(Cc1ccccc1Cl)c1ccc(C(=O)NCc2cccnc2)cc1 | 1.9 | 0.016 | 0.0032 | EC50 [4]: > 10000 nM
4 | C#CCN(Cc1ccc2nc(C)n(C)c(=O)c2c1)c1ccc(C(=O)NCc2ccccc2F)cc1 | 34 | 9.7 | > 5 | –
5 | CC(C)CCN(Cc1ccccc1Cl)c1ccc(C(=O)NCc2cccnc2)cc1 | 6.1 | 0.39 | 0.0079 | EC50 [4]: > 10000 nM
6 | C/C=C/CN(Cc1ccccc1Cl)c1ccc(C(=O)NCc2cccnc2)cc1 | 1.5 | 0.099 | 0.0089 | –
7 | O=C(NCc1cccnc1)c1ccc(N(Cc2ccccc2)Cc2ccccc2Cl)cc1 | 110 | 0.7 | 0.17 | –
8 | C#CCN(Cc1cc2c(=O)n(C)c(C)nc2cc1Cl)c1ccc(C(=O)NCc2cccnc2)cc1 | 0.55 | 0.0021 | 0.00045 | –
9 | CC(C)=CCN(Cc1ccc2ncn(C)c(=O)c2c1)c1ccc(C(=O)NCc2cccnc2)cc1 | 1.2 | 0.004 | 0.0004 | –
10 | Cc1c(Sc2ccc(C(=O)NCc3cccnc3)cc2)[nH]c2nc(N)nc(N)c12 | 1200 | – | – | –
11 | C#CCN(Cc1coc2nc(N)nc(N)c12)c1ccc(C(=O)NCc2cccnc2)cc1 | > 10000 | >10 | > 5 | –
12 | Cc1nc2ccc(CN(CC3CC3)c3ccc(C(=O)NCc4cccnc4)cc3)cc2c(=O)n1C | 2600 | 0.11 | 0.019 | –
13 | C#CCN(Cc1ccc2nc(C)n(C)c(=O)c2c1)c1ccc(C(=O)NCc2cccnc2)cc1 | 3.6 | 0.034 | 0.0095 | –
14 | C#CCN(Cc1cc2c(=O)n(C)c(CO)nc2cc1Cl)c1ccc(C(=O)NCc2cccnc2)cc1 | 0.79 | 0.0016 | 0.0001 | –
15 | Cn1cnc2cc(Cl)c(NCc3ccc(C(=O)NCc4cccnc4)cc3)cc2c1=O | 3.8 | 0.42 | 0.0093 | –
16 | Cc1[nH]c2nc(N)[nH]c(=O)c2c1Sc1ccc(C(=O)NCc2cccnc2)cc1 | 2800 | – | > 5 | –
17 | CCCCN(Cc1ccccc1Cl)c1ccc(C(=O)NCc2cccnc2)cc1 | > 10000 | – | – | –
18 | C#CCN(Cc1cc2c(=O)n(C)c(CN3CCN(CCCN)CC3)nc2cc1Cl)c1ccc(C(=O)NCc2cccnc2)cc1 | 0.3 | 0.018 | 0.0018 | –
19 | CC(C)=CCN(Cc1ccc2nc(C)n(C)c(=O)c2c1)c1ccc(C(=O)NCc2nc3ccccc3[nH]2)cc1 | 31 | 1.4 | 0.7 | –

Row | Structure (SMILES) | IC50 [1] [nM] | Activity [2] [µM] | inhibitory concentration [3] [µM] | other results
20 | C/C=C/CN(Cc1ccc2nc(C)n(C)c(=O)c2c1)c1ccc(C(=O)NCc2cccnc2)cc1 | 2.9 | 0.0044 | 0.0016 | –
21 | C#CCN(Cc1ccc2nc(C)n(C)c(=O)c2c1)c1ccc(C(=O)NCC2CCCNC2)cc1 (centres undefined) | > 10000 | – | – | inhibition [5]: inactive
22 | Cc1noc(C)c1CN(Cc1ccc2nc(C)n(C)c(=O)c2c1)c1ccc(C(=O)NCc2cccnc2)cc1 | 210 | 5.3 | 0.012 | –
23 | CC(C)CN(Cc1ccccc1Cl)c1ccc(C(=O)NCc2cccnc2)cc1 | 420 | – | – | –
24 | CCCN(Cc1ccccc1Cl)c1ccc(C(=O)NCc2cccnc2)cc1 | 15 | 3.5 | 0.24 | –
25 | C#CCN(Cc1cc2c(=O)n(C)c(CN3CCN(C)CC3)nc2cc1Cl)c1ccc(C(=O)NCc2cccnc2)cc1 | 0.31 | 0.00046 | 5e-05 | EC50 [6]: 0.49 nM
26 | O=C(CCCCCCCn1cc(-c2cccnc2)nn1)Nc1ccccc1-c1ccccc1 | – | – | – | IC50 [7]: 3 nM
27 | Cn1cnc2cc(Cl)c(C(=O)Nc3ccc(C(=O)NCc4cccnc4)cc3)cc2c1=O | 12 | 0.73 | 0.048 | –
28 | C#CCN(Cc1ccc2nc(C)n(C)c(=O)c2c1)c1ccc(C(=O)NCc2ccc(F)c(F)c2)cc1 | 30 | >10 | > 5 | –
29 | Nc1nc(N)c2c(CCc3ccc(C(=O)NCc4cccnc4)cc3)c[nH]c2n1 | 600 | >10 | > 5 | –
30 | Cc1c(Sc2ccc(C(=O)NCCc3cccnc3)cc2)[nH]c2nc(N)nc(N)c12 | 90 | >10 | – | –
31 | CCN(Cc1ccccc1Cl)c1ccc(C(=O)NCc2cccnc2)cc1 | 330 | >10 | > 5 | –
32 | CC(C)=CCN(Cc1ccc2nc(C)n(C)c(=O)c2c1)c1ccc(C(=O)NCc2cccnc2)cc1 | 1.4 | 0.0035 | 0.00023 | –
33 | C#CCN(Cc1ccc2nc(C)n(C)c(=O)c2c1)c1ccc(C(=O)NCc2nc3ccccc3[nH]2)cc1 | 130 | 5.4 | > 5 | –
34 | CN(Cc1ccccc1Cl)c1ccc(C(=O)NCc2cccnc2)cc1 | > 10000 | – | – | –
35 | CC(C)=CCN(Cc1cc2c(=O)n(C)cnc2cc1Cl)c1ccc(C(=O)NCc2cccnc2)cc1 | 2.6 | 0.0073 | 0.0005 | EC50 [4]: > 10000 nM
36 | CC(C)=CC(=O)N(Cc1cc2c(=O)n(C)cnc2cc1Cl)c1ccc(C(=O)NCc2cccnc2)cc1 | 660 | 4.1 | 0.37 | –
37 | Cc1nc2ccc(CN(C(=O)C3CC3)c3ccc(C(=O)NCc4cccnc4)cc3)cc2c(=O)n1C | > 10000 | >10 | 2.6 | –
38 | O=C(NCc1cccnc1)c1ccc(N(Cc2ccccc2Cl)CC2CC2)cc1 | 1.3 | 0.059 | 0.011 | –

Row | Structure (SMILES) | IC50 [1] [nM] | Activity [2] [µM] | inhibitory concentration [3] [µM] | other results
39 | CC(C)=CCN(Cc1cc2c(=O)n(C)c(C)nc2cc1Cl)c1ccc(C(=O)NCc2cccnc2)cc1 | 11 | 0.0095 | 0.0018 | EC50 [4]: > 10000 nM
40 | Cc1nc2c(c(=O)[nH]1)CN(C(=O)c1ccc(C(=O)NCc3cccnc3)cc1)CC2 | 7200 | >10 | > 5 | –
41 | CC(C)=CCN(Cc1cc2c(=O)n(C)nnc2cc1Cl)c1ccc(C(=O)NCc2cccnc2)cc1 | – | 0.003 | 0.0017 | –
42 | C#CCN(Cc1cc2c(=O)n(C)c(C)nc2cc1Cl)c1ccc(C(=O)NCc2nc3ccccc3[nH]2)cc1 | 40 | 5.7 | 3.2 | –
43 | CC(C)=CCN(Cc1cc2c(=O)n(C)c(C)nc2cc1Cl)c1ccc(C(=O)NCc2nc3ccccc3[nH]2)cc1 | 25 | 6.4 | > 5 | –
44 | Cn1cnc2cc(Cl)c(CN(CC(N)=O)c3ccc(C(=O)NCc4cccnc4)cc3)cc2c1=O | 56 | >10 | > 1 | EC50 [4]: > 10000 nM
45 | C#CCN(Cc1ccccc1Cl)c1ccc(C(=O)NCc2cccnc2)cc1 | 4.2 | 2.4 | 0.15 | EC50 [4]: > 10000 nM
46 | C#CCN(Cc1ccc2nc(C)n(C)c(=O)c2c1)c1ccc(C(=O)NCc2ccc(F)cc2F)cc1 | 49 | >10 | > 5 | –
47 | C#CCN(Cc1ccc2nc(C)n(C)c(=O)c2c1)c1ccc(C(=O)NCc2ccc(Cl)cc2)cc1 | 150 | >10 | > 5 | –
48 | C#CCN(Cc1ccc2ncn(C)c(=O)c2c1)c1ccc(C(=O)NCc2cccnc2)cc1 | 12 | 0.3 | 0.025 | –
49 | C#CCN(Cc1cc2c(=O)[nH]c(C)nc2cc1Br)c1ccc(C(=O)NCc2ccncc2)cc1 | – | – | – | IC50 [8]: 156 nM
50 | Cc1nc2c(c(=O)[nH]1)CN(C(=O)Nc1ccc(C(=O)NCc3cccnc3)cc1)CC2 | 29 | >10 | > 5 | –
51 | C#CCN(Cc1cc2c(=O)[nH]c(C)nc2cc1Br)c1ccc(C(=O)NCc2ccccn2)cc1 | – | – | – | inhibition [9]: 90%; IC50 [8]: 156 nM
52 | C#CCCN(Cc1cc2c(=O)n(C)cnc2cc1Cl)c1ccc(C(=O)NCc2cccnc2)cc1 | 12 | 0.15 | 0.03 | –
53 | C#CCN(Cc1ccc2nc(C)n(C)c(=O)c2c1)c1ccc(C(=O)NCc2ccc3c(c2)OCO3)cc1 | 85 | >10 | > 5 | –
54 | C#CCN(Cc1ccc2nc(C)n(C)c(=O)c2c1)c1ccc(C(=O)NCc2ccc(F)c(F)c2F)cc1 | 98 | >10 | > 5 | –
55 | C#CCN(Cc1cc2c(O)nc(C)nc2cc1Br)c1ccc(C(=O)NCc2cccnc2)cc1 | – | – | – | EC50 [6]: 2.8 nM
56 | CC(C)=CC(=O)N(Cc1ccc2nc(C)n(C)c(=O)c2c1)c1ccc(C(=O)NCc2cccnc2)cc1 | > 10000 | >10 | 2.2 | –
57 | Cn1cnc2cc(Cl)c(CN(CC3CC3)c3ccc(C(=O)NCc4cccnc4)cc3)cc2c1=O | 13 | 0.11 | 0.012 | –
